In ChEMBL document CHEMBL1649124, “Genetic variability among ampC genes from acinetobacter genomic species 3” (Antimicrob Agents Chemother, 2009):
In brackets after ≈: the same amount, converted by molar mass.

How the values were obtained:
[1] = test system: CC(C)(O/N=C(\C(=O)N[C@@H]1C(=O)N2C(C(=O)[O-])=C(C[n+]3ccccc3)CS[C@H]12)c1csc(N)n1)C(=O)O; experiment: (§1) Ratio of Kcat to Km for Acinetobacter genomosp. 3 isolate 103 ADC-16; details: Acinetobacter pittii
In short: (§2)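 AmpC genes from AG3 clinical isolates were cloned into pGEX-6P-1 and expressed as GST fusions. The mature enzyme was purified free of GST, giving a 43 kDa SDS-PAGE band of 95% purity. Kinetics were read spectrophotometrically at 25°C in PBS with 20 mg/liter BSA, three repeats. For poor substrates, Km was taken as Ki in competitive assays with Centa as reporter substrate. Vmax came from the Michaelis-Menten equation at six times Km antibiotic.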

[2] = test system: CC(=O)OCC1=C(C(=O)O)N2C(=O)[C@@H](NC(=O)Cc3cccs3)[C@H]2SC1; experiment: as §1; details: Acinetobacter pittii; in short: as §2
[3] = test system: CO[C@@]1(NC(=O)Cc2cccs2)C(=O)N2C(C(=O)O)=C(COC(N)=O)CS[C@@H]21; experiment: as §1; details: Acinetobacter pittii; in short: as §2
[4] = test system: CO/N=C(\C(=O)N[C@@H]1C(=O)N2C(C(=O)O)=C(COC(N)=O)CS[C@H]12)c1ccco1; experiment: as §1; details: Acinetobacter pittii; in short: as §2
[5] = test system: CO/N=C(\C(=O)N[C@@H]1C(=O)N2C(C(=O)O)=C(COC(C)=O)CS[C@H]12)c1csc(N)n1; experiment: as §1; details: Acinetobacter pittii; in short: as §2
[6] = test system: C[C@H]1[C@H](NC(=O)/C(=N\OC(C)(C)C(=O)O)c2csc(N)n2)C(=O)N1S(=O)(=O)O; experiment: (§3) Activity of Acinetobacter genomosp. 3 isolate 103 ADC-16; details: Acinetobacter pittii; in short: as §2
[7] = test system: CC(C)(O/N=C(\C(=O)N[C@@H]1C(=O)N2C(C(=O)[O-])=C(C[n+]3ccccc3)CS[C@H]12)c1csc(N)n1)C(=O)O; experiment: as §3; details: Acinetobacter pittii; in short: as §2
[8] = test system: CC(=O)OCC1=C(C(=O)O)N2C(=O)[C@@H](NC(=O)Cc3cccs3)[C@H]2SC1; experiment: as §3; details: Acinetobacter pittii; in short: as §2
[9] = test system: CO[C@@]1(NC(=O)Cc2cccs2)C(=O)N2C(C(=O)O)=C(COC(N)=O)CS[C@@H]21; experiment: as §3; details: Acinetobacter pittii; in short: as §2
[10] = test system: CO/N=C(\C(=O)N[C@@H]1C(=O)N2C(C(=O)O)=C(COC(N)=O)CS[C@H]12)c1ccco1; experiment: as §3; details: Acinetobacter pittii; in short: as §2
[11] = test system: CO/N=C(\C(=O)N[C@@H]1C(=O)N2C(C(=O)O)=C(COC(C)=O)CS[C@H]12)c1csc(N)n1; experiment: as §3; details: Acinetobacter pittii; in short: as §2
[12] = test system: Acinetobacter pittii; experiment: Antibacterial activity against Acinetobacter genomosp. 3 isolate 52 by Etest method; type: functional
In short: (§4)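 MICs for AG3 clinical isolates were read by Etest following the manufacturer's instructions. Isolates were stored at –80°C in 10% Brucella glycerol broth before testing.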

[13] = test system: Escherichia coli; experiment: Antibacterial activity against Escherichia coli DH5alpha carrying ampC gene of Acinetobacter genomosp. 3 isolate 103 by Etest method; type: functional
In short: (§5)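 E. coli DH5α expressing the AG3 isolate ampC gene, PCR-amplified (high-fidelity system, 28 cycles) and cloned into BamHI/HindIII sites of pBGS18 (kanamycin marker) under the CTX-M-14 β-lactamase promoter. Grown at 37°C in LB, with kanamycin 50 µg/ml when needed. β-Lactam MICs determined by Etest per the manufacturer's instructions.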

[14] = test system: Acinetobacter pittii; experiment: Antibacterial activity against Acinetobacter genomosp. 3 isolate 20 by Etest method; type: functional; in short: as §4
[15] = test system: Acinetobacter pittii; experiment: Antibacterial activity against Acinetobacter genomosp. 3 isolate 103 by Etest method; type: functional; in short: as §4
[16] = test system: Escherichia coli; experiment: Antibacterial activity against Escherichia coli DH5alpha carrying ampC gene of Acinetobacter genomosp. 3 isolate 14 by Etest method; type: functional; in short: as §5
[17] = test system: Acinetobacter pittii; experiment: Antibacterial activity against Acinetobacter genomosp. 3 isolate 14 by Etest method; type: functional; in short: as §4
[18] = test system: Acinetobacter pittii; experiment: Antibacterial activity against Acinetobacter genomosp. 3 isolate 67 by Etest method; type: functional; in short: as §4
[19] = test system: Escherichia coli; experiment: Antibacterial activity against Escherichia coli DH5alpha carrying ampC gene of Acinetobacter genomosp. 3 isolate 109 by Etest method; type: functional; in short: as §5
[20] = test system: Escherichia coli; experiment: Antibacterial activity against Escherichia coli DH5alpha carrying ampC gene of Acinetobacter genomosp. 3 isolate 20 by Etest method; type: functional; in short: as §5
[21] = test system: Acinetobacter pittii; experiment: Antibacterial activity against Acinetobacter genomosp. 3 isolate 243 by Etest method; type: functional; in short: as §4
[22] = test system: Escherichia coli; experiment: Antibacterial activity against Escherichia coli DH5alpha carrying ampC gene of Acinetobacter genomosp. 3 isolate 69 by Etest method; type: functional; in short: as §5
[23] = test system: Acinetobacter pittii; experiment: Antibacterial activity against Acinetobacter genomosp. 3 isolate 195 by Etest method; type: functional; in short: as §4
[24] = test system: Escherichia coli; experiment: Antibacterial activity against Escherichia coli DH5alpha carrying ampC gene of Acinetobacter genomosp. 3 isolate 56 by Etest method; type: functional; in short: as §5
[25] = test system: Acinetobacter pittii; experiment: Antibacterial activity against Acinetobacter genomosp. 3 isolate 69 by Etest method; type: functional; in short: as §4
[26] = test system: Acinetobacter pittii; experiment: Antibacterial activity against Acinetobacter genomosp. 3 isolate 65 by Etest method; type: functional; in short: as §4
[27] = test system: Escherichia coli; experiment: Antibacterial activity against Escherichia coli DH5alpha carrying ampC gene of Acinetobacter genomosp. 3 isolate 65 by Etest method; type: functional; in short: as §5
[28] = test system: Escherichia coli; experiment: Antibacterial activity against Escherichia coli DH5alpha by Etest method; type: functional
In short: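 E. coli DH5α host strain, grown at 37°C in LB medium. MICs of β-lactams determined by Etest following the manufacturer's instructions.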

[29] = test system: Acinetobacter pittii; experiment: Antibacterial activity against Acinetobacter genomosp. 3 isolate 60 by Etest method; type: functional; in short: as §4
[30] = test system: Acinetobacter pittii; experiment: Antibacterial activity against Acinetobacter genomosp. 3 isolate 109 by Etest method; type: functional; in short: as §4
[31] = test system: Acinetobacter pittii; experiment: Antibacterial activity against Acinetobacter genomosp. 3 isolate 56 by Etest method; type: functional; in short: as §4
[32] = test system: Acinetobacter pittii; experiment: Antibacterial activity against Acinetobacter genomosp. 3 isolate 90 by Etest method; type: functional; in short: as §4
[33] = test system: Escherichia coli; experiment: Antibacterial activity against Escherichia coli DH5alpha carrying ampC gene of Acinetobacter genomosp. 3 isolate 195 by Etest method; type: functional; in short: as §5
[34] = test system: Acinetobacter pittii; experiment: Antibacterial activity against Acinetobacter genomosp. 3 isolate 21 by Etest method; type: functional; in short: as §4
[35] = test system: Acinetobacter pittii; experiment: Antibacterial activity against Acinetobacter genomosp. 3 isolate 128 by Etest method; type: functional; in short: as §4

Compound	MIC [12]	MIC [13]	MIC [14]	MIC [15]	MIC [16]	MIC [17]	MIC [18]	MIC [19]	MIC [20]	MIC [21]	MIC [22]	MIC [23]	MIC [24]	MIC [25]	MIC [26]	MIC [27]	MIC [28]	MIC [29]	MIC [30]	MIC [31]	also measured
ADC-16 protein (Acinetobacter genomosp. 3) (from UniProt Q0VTR8)																					kcat/Km [1]: 212000 M⁻¹ s⁻¹; kcat/Km [2]: 9.92e+06 M⁻¹ s⁻¹; kcat/Km [3]: 1.88e+06 M⁻¹ s⁻¹; kcat/Km [4]: 2.34e+06 M⁻¹ s⁻¹; kcat/Km [5]: 212000 M⁻¹ s⁻¹; Km [6]: 3.85 µM; Km [7]: 110 µM; kcat [7]: 0.02 s⁻¹; Km [8]: 139 µM; kcat [8]: 1380 s⁻¹; Km [9]: 0.18 µM; kcat [9]: 0.33 s⁻¹; Km [10]: 0.27 µM; kcat [10]: 0.62 s⁻¹; Km [11]: 0.32 µM; kcat [11]: 0.07 s⁻¹
CO/N=C(\C(=O)N[C@@H]1C(=O)N2C(C(=O)O)=C(COC(C)=O)CS[C@H]12)c1csc(N)n1 [CEFOTAXIME]	12 µg/mL (≈ 26.3 µM)	0.75 µg/mL (≈ 1.65 µM)	16 µg/mL (≈ 35.1 µM)	16 µg/mL (≈ 35.1 µM)	0.75 µg/mL (≈ 1.65 µM)	24 µg/mL (≈ 52.7 µM)	16 µg/mL (≈ 35.1 µM)	0.38 µg/mL (≈ 0.834 µM)	0.125 µg/mL (≈ 0.274 µM)	16 µg/mL (≈ 35.1 µM)	0.38 µg/mL (≈ 0.834 µM)	24 µg/mL (≈ 52.7 µM)	0.38 µg/mL (≈ 0.834 µM)	16 µg/mL (≈ 35.1 µM)	12 µg/mL (≈ 26.3 µM)	25 µg/mL (≈ 54.9 µM)	0.064 µg/mL (≈ 0.141 µM)	24 µg/mL (≈ 52.7 µM)	16 µg/mL (≈ 35.1 µM)	4 µg/mL (≈ 8.78 µM)	MIC [32]: 12 µg/mL (≈ 26.3 µM); MIC [33]: 0.75 µg/mL (≈ 1.65 µM); MIC [34]: 24 µg/mL (≈ 52.7 µM); MIC [35]: 12 µg/mL (≈ 26.3 µM)
CC(C)(O/N=C(\C(=O)N[C@@H]1C(=O)N2C(C(=O)[O-])=C(C[n+]3ccccc3)CS[C@H]12)c1csc(N)n1)C(=O)O [CEFTAZIDIME]	3 µg/mL (≈ 5.49 µM)	0.5 µg/mL (≈ 0.915 µM)	4 µg/mL (≈ 7.32 µM)	4 µg/mL (≈ 7.32 µM)	0.38 µg/mL (≈ 0.695 µM)	3 µg/mL (≈ 5.49 µM)	3 µg/mL (≈ 5.49 µM)	0.19 µg/mL (≈ 0.348 µM)	0.75 µg/mL (≈ 1.37 µM)	4 µg/mL (≈ 7.32 µM)	0.19 µg/mL (≈ 0.348 µM)	4 µg/mL (≈ 7.32 µM)	0.25 µg/mL (≈ 0.457 µM)	4 µg/mL (≈ 7.32 µM)	4 µg/mL (≈ 7.32 µM)	0.25 µg/mL (≈ 0.457 µM)	0.19 µg/mL (≈ 0.348 µM)	3 µg/mL (≈ 5.49 µM)	3 µg/mL (≈ 5.49 µM)	1.5 µg/mL (≈ 2.74 µM)	MIC [32]: 6 µg/mL (≈ 11 µM); MIC [33]: 0.5 µg/mL (≈ 0.915 µM); MIC [34]: 6 µg/mL (≈ 11 µM); MIC [35]: 3 µg/mL (≈ 5.49 µM)
